Test results from ChEMBL document CHEMBL4842356, “Discovery, optimization, and target identification of novel coumarin derivatives as HIV-1 reverse transcriptase-associated ribonuclease H inhibitors” (Eur J Med Chem, 2021).

How the values were obtained:
[1] = molecular target: Human immunodeficiency virus type 1 reverse transcriptase (Human immunodeficiency virus 1, UniProt Q72547); assay: Inhibition of wild type HIV1 Reverse transcriptase RNase H expressed in Escherichia coli using 5'-UUUUUUUUUAGGAUACAUAUGGUUAAAGU-3' oligonucleotide as substrate and DNA21P as primer in presence of [gamma32P]-ATP by PAGE analysis
Outline: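 Wild-type HIV-1 BH10 RT was expressed in E. coli and purified. RNase H activity was measured on a 31-nt RNA, 5′-³²P-labelled, annealed to a 21-nt DNA (31T/21P). Cleaved substrate was quantified without inhibitor (5% DMSO) and with compound over 0.2–100 µM. IC₅₀ values were taken from dose-response curves.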

MT4 = assay: Cytotoxicity against mock-infected human MT4 cells assessed as reduction in cell viability measured after 5 days by MTT assay; assay type: functional; settings: MT4, 120 h, time 5 day
Outline: (§1)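 MT-4 cells (exponentially growing, resuspended at 6 × 10⁵ cells/mL) were seeded onto serial five-fold compound dilutions and infected with 100–300 CCID₅₀ virus stock, or given medium only (mock). Viability was read by MTT at 540 and 690 nm five days after infection, using the median OD of three wells. EC₅₀ is 50% protection from viral cytopathicity. CC₅₀ is 50% loss of viability in mock-infected cells.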

[2] = tested on: Human immunodeficiency virus 2; assay: Antiviral activity against HIV2 ROD infected in human MT4 cells assessed as protection against virus-induced cytopathic effect incubated for 5 days by MTT assay; settings: Human immunodeficiency virus 2, ISOLATE ROD, MT4, 120 h
[3] = tested on: Human immunodeficiency virus 1; assay: Antiviral activity against wild type HIV1 3B infected in human MT4 cells assessed as protection against virus-induced cytopathic effect incubated for 5 days by MTT assay; assay type: functional, organism-based; settings: Human immunodeficiency virus 1, 3B, MT4, 120 h; outline: as §1
[4] = molecular target: Human immunodeficiency virus type 1 reverse transcriptase (Human immunodeficiency virus 1) (UniProt Q72547); assay: Inhibition of wild type HIV1 Reverse transcriptase RNase H expressed in Escherichia coli at 100 uM using 5'-UUUUUUUUUAGGAUACAUAUGGUUAAAGU-3' oligonucleotide as substrate and DNA21P as primer in presence of [gamma32P]-ATP by PAGE analysis relative to control
[5] = tested on: Human immunodeficiency virus 1; assay: Antiviral activity against HIV1 RES056 infected in human MT4 cells assessed as protection against virus-induced cytopathic effect incubated for 5 days by MTT assay; assay type: functional, organism-based; settings: Human immunodeficiency virus 1, RES056, MT4, 120 h; outline: as §1
[6] = molecular target: Human immunodeficiency virus type 1 reverse transcriptase (Human immunodeficiency virus 1) (UniProt Q72547); assay: Inhibition of wild type HIV1 Reverse transcriptase RNase H expressed in Escherichia coli at 50 uM using 5'-UUUUUUUUUAGGAUACAUAUGGUUAAAGU-3' oligonucleotide as substrate and DNA21P as primer in presence of [gamma32P]-ATP by PAGE analysis relative to control

SMILES	IC50 [1]	inhibition [4]	inhibition [6]	CC50 (MT4)	EC50 [2]	EC50 [3]	EC50 [5]
Cc1c(O)c([N+](=O)[O-])cc2cc(C(=O)NC3CCN(S(=O)(=O)N(C)C)CC3)c(=O)oc12	–	–	–	50.8 µM	> 50.8 µM	> 50.8 µM	–
Cc1c(O)c([N+](=O)[O-])cc2cc(C(=O)NC3CCN(C(=O)c4ccc([N+](=O)[O-])cc4)CC3)c(=O)oc12	–	–	–	> 251 µM	> 251 µM	> 251 µM	–
Cc1c(O)c([N+](=O)[O-])cc2cc(C(=O)NC3CCN(Cc4ccc(F)cc4)CC3)c(=O)oc12	–	–	–	42.6 µM	> 42.6 µM	> 42.6 µM	–
Cc1c(O)c([N+](=O)[O-])cc2cc(C(=O)Nc3ccccc3F)c(=O)oc12	–	–	–	10.7 µM	> 10.7 µM	> 10.7 µM	–
Cc1c(O)c([N+](=O)[O-])cc2cc(C(=O)NCc3ccc(F)cc3Cl)c(=O)oc12	–	–	–	32.5 µM	> 32.5 µM	> 32.5 µM	–
N#Cc1ccc(CN2CCC(NC(=O)c3cc4cc([N+](=O)[O-])c(O)c(O)c4oc3=O)CC2)cc1	–	–	–	> 269 µM	> 269 µM	160 µM	–
Cc1c(O)c([N+](=O)[O-])cc2cc(C(=O)NCc3ccc(F)cc3)c(=O)oc12	–	–	–	44 µM	> 44 µM	> 44 µM	–
Cc1c(O)c([N+](=O)[O-])cc2cc(C(=O)NCc3cccc(F)c3)c(=O)oc12	–	–	–	47.5 µM	> 47.5 µM	> 47.5 µM	–
Cc1c(O)c([N+](=O)[O-])cc2cc(C(=O)Nc3ccc(F)cc3)c(=O)oc12	–	–	–	6.5 µM	> 6.5 µM	> 6.5 µM	–
Cc1c(O)c([N+](=O)[O-])cc2cc(C(=O)NC3CCN(Cc4ccccc4)CC3)c(=O)oc12	–	–	–	7.8 µM	> 7.8 µM	> 7.8 µM	–
Cc1c(O)c([N+](=O)[O-])cc2cc(C(=O)NC3CCN(Cc4ccc([N+](=O)[O-])cc4)CC3)c(=O)oc12	–	–	–	> 264 µM	> 259 µM	234 µM	–
O=C(NC1CCN(Cc2ccc([N+](=O)[O-])cc2)CC1)c1cc2cc([N+](=O)[O-])c(O)c(O)c2oc1=O	–	–	–	> 217 µM	> 101 µM	> 101 µM	–
Cc1c(O)c([N+](=O)[O-])cc2cc(C(=O)NC3CCN(Cc4ccc(Br)cc4)CC3)c(=O)oc12	–	–	–	72.3 µM	> 72.3 µM	> 72.3 µM	–
O=C(NCc1cccc(F)c1)c1cc2cc([N+](=O)[O-])c(O)c(O)c2oc1=O	–	–	–	228 µM	> 228 µM	> 228 µM	–
O=C(NCc1ccccc1F)c1cc2cc([N+](=O)[O-])c(O)c(O)c2oc1=O	–	–	–	259 µM	> 259 µM	> 259 µM	–
Cc1ccc(CN2CCC(NC(=O)c3cc4cc([N+](=O)[O-])c(O)c(C)c4oc3=O)CC2)cc1	–	–	–	> 276 µM	> 276 µM	> 276 µM	–
Cc1c(O)c([N+](=O)[O-])cc2cc(C(=O)NC3CCN(Cc4cccc(Cl)c4)CC3)c(=O)oc12	–	–	–	9.37 µM	–	> 9.38 µM	–
Cc1c(O)c([N+](=O)[O-])cc2cc(C(=O)NC3CCN(C(=O)N(C)C)CC3)c(=O)oc12	–	–	–	19.9 µM	> 19.9 µM	> 19.9 µM	–
COC(=O)c1cc(NC(=O)c2cc3cc([N+](=O)[O-])c(O)c(C)c3oc2=O)ccc1O	–	–	–	182 µM	> 182 µM	> 182 µM	–

Continued, in another order:

IC50 [1]	inhibition [4]	inhibition [6]	SMILES	CC50 (MT4)	EC50 [2]	EC50 [3]	EC50 [5]
> 100 µM	47.4%	–	O=C(NC1CCN(Cc2ccc(Br)cc2)CC1)c1cc2cc([N+](=O)[O-])c(O)c(O)c2oc1=O	112 µM	> 112 µM	> 112 µM	–
9.9 µM	–	–	Cc1c(O)c([N+](=O)[O-])cc2cc(C(=O)Nc3ccc(O)c(C(=O)O)c3)c(=O)oc12	> 312 µM	121 µM	121 µM	113 µM
20.8 µM	–	–	O=C(O)c1cc(NC(=O)c2cc3cc([N+](=O)[O-])c(O)c(O)c3oc2=O)ccc1O	> 310 µM	116 µM	101 µM	107 µM
> 50 µM	87.2%	37.1%	Cc1c(O)c([N+](=O)[O-])cc2cc(C(=O)NC3CCN(Cc4ccc(C(N)=O)cc4)CC3)c(=O)oc12	> 260 µM	> 260 µM	138 µM	–
> 50 µM	62.9%	< 10%	Cc1c(O)c([N+](=O)[O-])cc2cc(C(=O)NC3CCN(Cc4cccc(Br)c4)CC3)c(=O)oc12	14.7 µM	> 14.7 µM	> 14.7 µM	–
> 250 µM	–	–	CCC1CCN(C2CCN(C(=O)c3cc4cc([N+](=O)[O-])c(O)c(O)c4oc3=O)CC2)CC1	> 280 µM	> 280 µM	208 µM	213 µM
> 50 µM	57.4%	32.4%	O=C(NC1CCN(Cc2cccc(Br)c2)CC1)c1cc2cc([N+](=O)[O-])c(O)c(O)c2oc1=O	153 µM	> 153 µM	> 153 µM	–
> 50 µM	72.5%	< 10%	O=C(NC1CCN(Cc2cccc(Cl)c2)CC1)c1cc2cc([N+](=O)[O-])c(O)c(O)c2oc1=O	143 µM	> 143 µM	> 143 µM	–
8.4 µM	–	31.8%	O=C(NC1CCN(Cc2ccc(Cl)cc2)CC1)c1cc2cc([N+](=O)[O-])c(O)c(O)c2oc1=O	21.7 µM	> 21.7 µM	> 21.7 µM	–
45.2 µM	–	–	Cc1c(O)c([N+](=O)[O-])cc2cc(C(=O)NC3CCN(Cc4cccc(F)c4)CC3)c(=O)oc12	50.5 µM	> 50.5 µM	> 50.5 µM	–
> 50 µM	72.1%	< 10%	Cc1cccc(CN2CCC(NC(=O)c3cc4cc([N+](=O)[O-])c(O)c(C)c4oc3=O)CC2)c1	3.88 µM	> 3.88 µM	> 3.88 µM	–
> 50 µM	68.6%	< 10%	O=C(NCc1ccc(F)cc1Cl)c1cc2cc([N+](=O)[O-])c(O)c(O)c2oc1=O	266 µM	> 266 µM	46.1 µM	–
> 50 µM	78%	12%	O=C(Nc1ccc(F)cc1F)c1cc2cc([N+](=O)[O-])c(O)c(O)c2oc1=O	> 330 µM	> 330 µM	237 µM	–
> 50 µM	72.5%	< 10%	O=C(Nc1ccc(F)cc1)c1cc2cc([N+](=O)[O-])c(O)c(O)c2oc1=O	200 µM	> 200 µM	> 200 µM	–
> 100 µM	28.6%	–	Cc1c(O)c([N+](=O)[O-])cc2cc(C(=O)Nc3cccc(F)c3)c(=O)oc12	12.5 µM	> 12.5 µM	> 12.5 µM	–
68.5 µM	–	–	O=C(c1cc2cc([N+](=O)[O-])c(O)c(O)c2oc1=O)N1CCCN(S(=O)(=O)c2ccc3ccncc3c2)CC1	> 231 µM	> 231 µM	82.7 µM	123 µM
> 50 µM	57.7%	–	O=C(NC1CCN(Cc2cccc(F)c2)CC1)c1cc2cc([N+](=O)[O-])c(O)c(O)c2oc1=O	> 220 µM	> 220 µM	210 µM	–
> 100 µM	48%	–	O=C(NCc1ccc(F)cc1)c1cc2cc([N+](=O)[O-])c(O)c(O)c2oc1=O	272 µM	> 272 µM	> 272 µM	–
> 100 µM	23.8%	–	Cc1c(O)c([N+](=O)[O-])cc2cc(C(=O)NC3CCN(Cc4ccc(Cl)cc4)CC3)c(=O)oc12	> 264 µM	148 µM	167 µM	–
45.1 µM	–	–	CCCN(C(=O)c1cc2cc([N+](=O)[O-])c(O)c(O)c2oc1=O)[C@@H]1CCc2nc(N)sc2C1	> 271 µM	144 µM	28.5 µM	19.6 µM
> 100 µM	38.7%	–	Cc1c(O)c([N+](=O)[O-])cc2cc(C(=O)NCc3ccccc3F)c(=O)oc12	45 µM	> 45 µM	> 45 µM	–
